These results are taken from ChEMBL document CHEMBL3872285, “Discovery of a Potent, Selective, and Orally Available PI3Kδ Inhibitor for the Treatment of Inflammatory Diseases” (ACS Med Chem Lett, 2017).

The nature of data set [1]: Drug metabolism in human liver microsomes assessed as disappearance of parent compound at 5 uM after 30 mins in presence of NADPH by UPLC-MS/MS analysis. On the technique in general: Liver microsomes are a subcellular fraction often used to study metabolism.
The nature of data set [2]: Half life in Wistar rat at 1 mg/kg, iv. Type of data set: ADME, organism-based. The following applies: in vivo.
A short description of data set [3]: Apparent volume of distribution in Beagle dog at 1 mg/kg, iv through bolus administration. Type of data set: ADME, organism-based, Canis lupus familiaris. The following applies: in vivo, read-out: Vz.
The nature of data set [4]: Oral bioavailability in Wistar rat at 1 mg/kg administered via gavage. As to conditions: in vivo. Type of data set: ADME, organism-based.
A short description of data set [5]: Drug metabolism in rat liver microsomes assessed as disappearance of parent compound at 5 uM after 30 mins in presence of NADPH by UPLC-MS/MS analysis.
Data set [6] is described as follows: Half life in Beagle dog at 1 mg/kg, iv through bolus administration. Type of data set: ADME, organism-based, Canis lupus familiaris. As to conditions: in vivo.
Data set [7] is described as follows: AUC in Beagle dog at 1 mg/kg, iv through bolus administration. The following applies: in vivo. Type of data set: ADME, organism-based, Canis lupus familiaris.
A short description of data set [8]: Apparent volume of distribution in Wistar rat at 1 mg/kg, iv. Type of data set: ADME, organism-based. As to conditions: in vivo, read-out: Vz.
Data set [9] is described as follows: Clearance in Beagle dog at 1 mg/kg, iv through bolus administration. As to conditions: in vivo.
The nature of data set [10]: AUC in Wistar rat at 1 mg/kg, iv. As to conditions: in vivo. Type of data set: ADME, organism-based. A digest of the protocol: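 Wistar rats received a single 1 mg/kg intravenous dose. Plasma samples were collected and AUC was calculated from them, along with half-life, clearance and steady-state volume of distribution. Values are means of two animals (n=2).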
Data set [11] deals with PI3-kinase p110-delta/p85-alpha (Homo sapiens, UniProt O00329). The data set can be described thus: Inhibition of full length recombinant human N-terminal His6-tagged PI3K p110delta/human p85alpha expressed in baculovirus infected sf21 cells using PIP2 as substrate preincubated for 30 mins followed by substrate addition by HTRF assay. In general terms: In TR-FRET formats the signal depends on donor and acceptor labels being close together.
PI3-kinase p110-delta/p85-alpha, sequence (P27986 whole entry): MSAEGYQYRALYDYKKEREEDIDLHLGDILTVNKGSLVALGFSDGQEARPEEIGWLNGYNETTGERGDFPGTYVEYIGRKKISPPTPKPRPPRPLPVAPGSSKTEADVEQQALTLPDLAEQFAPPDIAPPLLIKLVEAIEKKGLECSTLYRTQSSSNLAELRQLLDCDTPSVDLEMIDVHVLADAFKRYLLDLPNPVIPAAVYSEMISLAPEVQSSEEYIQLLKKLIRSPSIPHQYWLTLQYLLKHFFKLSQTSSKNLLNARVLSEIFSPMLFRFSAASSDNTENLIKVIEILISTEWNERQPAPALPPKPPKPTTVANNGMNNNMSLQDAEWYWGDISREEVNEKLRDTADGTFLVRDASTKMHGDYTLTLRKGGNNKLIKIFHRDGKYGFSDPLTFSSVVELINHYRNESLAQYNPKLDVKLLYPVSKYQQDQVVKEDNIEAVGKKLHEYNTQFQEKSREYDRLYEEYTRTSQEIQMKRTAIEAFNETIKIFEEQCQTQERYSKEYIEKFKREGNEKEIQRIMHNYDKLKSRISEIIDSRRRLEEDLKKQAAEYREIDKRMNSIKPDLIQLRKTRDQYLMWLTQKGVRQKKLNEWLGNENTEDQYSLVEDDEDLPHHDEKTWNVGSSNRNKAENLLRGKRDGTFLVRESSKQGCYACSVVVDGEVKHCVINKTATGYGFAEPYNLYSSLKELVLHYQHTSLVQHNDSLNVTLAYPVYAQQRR
PI3-kinase p110-delta/p85-alpha, sequence (O00329 whole entry): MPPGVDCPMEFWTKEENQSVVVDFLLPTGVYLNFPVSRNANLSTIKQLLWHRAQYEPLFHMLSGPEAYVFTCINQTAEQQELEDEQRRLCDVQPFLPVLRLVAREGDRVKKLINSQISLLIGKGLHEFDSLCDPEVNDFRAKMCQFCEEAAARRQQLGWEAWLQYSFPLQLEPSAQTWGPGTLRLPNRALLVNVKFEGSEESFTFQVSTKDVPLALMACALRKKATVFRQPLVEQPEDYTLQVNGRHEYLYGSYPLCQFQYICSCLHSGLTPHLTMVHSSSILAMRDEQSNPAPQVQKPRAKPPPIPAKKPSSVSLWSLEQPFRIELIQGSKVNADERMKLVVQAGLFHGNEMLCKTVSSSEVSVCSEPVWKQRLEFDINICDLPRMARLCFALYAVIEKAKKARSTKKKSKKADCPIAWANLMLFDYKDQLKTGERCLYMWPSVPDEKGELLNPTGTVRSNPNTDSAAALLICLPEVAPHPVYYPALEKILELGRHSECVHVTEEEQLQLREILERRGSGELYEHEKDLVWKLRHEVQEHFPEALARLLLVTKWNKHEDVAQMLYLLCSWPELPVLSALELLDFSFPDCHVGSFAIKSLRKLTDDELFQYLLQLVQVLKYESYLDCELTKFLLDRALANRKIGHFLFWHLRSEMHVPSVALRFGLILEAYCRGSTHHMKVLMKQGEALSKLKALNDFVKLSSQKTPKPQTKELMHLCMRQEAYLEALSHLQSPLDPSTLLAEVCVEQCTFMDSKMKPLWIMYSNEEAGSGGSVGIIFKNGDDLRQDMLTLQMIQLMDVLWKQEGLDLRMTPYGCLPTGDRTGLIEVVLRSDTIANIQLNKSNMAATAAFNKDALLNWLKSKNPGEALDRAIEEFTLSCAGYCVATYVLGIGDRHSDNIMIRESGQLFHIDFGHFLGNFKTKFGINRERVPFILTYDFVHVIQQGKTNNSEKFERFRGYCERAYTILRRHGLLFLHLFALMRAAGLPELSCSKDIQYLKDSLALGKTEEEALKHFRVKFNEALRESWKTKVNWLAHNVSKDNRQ

Data set [12] in a line: Clearance in Wistar rat at 1 mg/kg, iv. As to conditions: in vivo.
Another data set concerns the target Cytochrome P450 2C19 (Homo sapiens, UniProt P33261). Briefly: Inhibition of CYP2C19 in human liver microsomes assessed as reduction in S-mephenytoin-4-hydroxylation at 1 to 25 uM by UPLC-MS/MS analysis. Type of data set: ADME.
Data set [13] can be described thus: Protein binding in dog plasma at 1 uM by LC-MS/MS analysis. As to conditions: read-out: PPB. Type of data set: ADME, cell-free, Canis lupus familiaris.
A further data set concerns the target T1, Cytochrome P450 1A2 (Homo sapiens, UniProt P05177).
T1 sequence (P05177 whole entry): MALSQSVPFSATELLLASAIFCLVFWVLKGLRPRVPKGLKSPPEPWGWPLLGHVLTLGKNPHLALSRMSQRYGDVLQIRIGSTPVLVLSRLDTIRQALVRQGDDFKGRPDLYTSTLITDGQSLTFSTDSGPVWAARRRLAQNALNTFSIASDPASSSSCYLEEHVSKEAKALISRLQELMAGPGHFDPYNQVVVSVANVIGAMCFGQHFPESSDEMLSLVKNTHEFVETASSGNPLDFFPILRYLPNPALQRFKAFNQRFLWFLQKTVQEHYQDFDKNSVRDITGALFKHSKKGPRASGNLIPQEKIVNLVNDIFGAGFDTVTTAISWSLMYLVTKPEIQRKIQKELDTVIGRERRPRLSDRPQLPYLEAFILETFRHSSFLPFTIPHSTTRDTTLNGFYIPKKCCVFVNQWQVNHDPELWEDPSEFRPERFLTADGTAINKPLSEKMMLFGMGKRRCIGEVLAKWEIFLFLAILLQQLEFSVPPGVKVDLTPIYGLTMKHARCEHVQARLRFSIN
Briefly: Inhibition of CYP1A2 in human liver microsomes assessed as reduction in Ethoxyresorufin O-deethylation at 1 to 25 uM by UPLC-MS/MS analysis. Type of data set: ADME.

The test system of data set [14] is Rattus norvegicus. The data set can be described thus: In vivo inhibition of PI3Kdelta in Wistar rat assessed as reduction in ConA-induced increase in plasma IL2 production administered through oral gavage 1 hr prior to ConA measured 90 mins post ConA challenge by ELISA. Type of data set: functional. The following applies: read-out: ID50 (the source's name).
For a further data set, the target named is Cytochrome P450 3A4 (Homo sapiens, UniProt P08684). The data set can be described thus: Inhibition of CYP3A4 in human liver microsomes assessed as reduction in testosterone 6beta-hydroxylation at 1 to 25 uM by UPLC-MS/MS analysis. Type of data set: ADME.
Data set [15] is described as follows: Apparent permeability of compound at 20 uM after 5 hrs by PAMPA. Type of data set: ADME. On the technique in general: In PAMPA a lipid-coated filter parts donor from acceptor wells.
Data set [16] in a line: Protein binding in rat plasma at 1 uM by LC-MS/MS analysis. Type of data set: ADME, cell-free. As to conditions: read-out: PPB.
Data set [17] is described as follows: Oral bioavailability in Beagle dog at 1 mg/kg administered via gavage. Type of data set: ADME, organism-based, Canis lupus familiaris. The following applies: in vivo.
The next data set concerns the target PI3K p110 beta/p85 alpha (Homo sapiens, UniProt P42338). Briefly: Inhibition of full length recombinant human N-terminal […]-tagged PI3K p110beta/full length human p85alpha expressed in baculovirus infected Sf21 insect cells using PIP2 as substrate preincubated for 30 mins followed by substrate addition by HTRF assay. In a few lines:
(§1)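 Recombinant human class I PI3K isoform, HTRF readout. ATP held at the Km of the enzyme. Compound preincubated with enzyme for 30 min. PIP3 product detected by its displacement of biotin-PIP3 from an energy-transfer complex.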

The target in data set [18] is PI3-kinase p110-alpha/p85-alpha (Homo sapiens, UniProt P42336). Briefly: Inhibition of full length recombinant human N-terminal His6-tagged PI3K p110alpha/human p85alpha expressed in baculovirus infected Sf21 insect cells using PIP2 as substrate preincubated for 30 mins followed by substrate addition by HTRF assay. In a few lines: as §1
PI3-kinase p110-alpha/p85-alpha, sequence (P27986 whole entry): as the sequence (P27986 whole entry) above
PI3-kinase p110-alpha/p85-alpha, sequence (P42336 whole entry): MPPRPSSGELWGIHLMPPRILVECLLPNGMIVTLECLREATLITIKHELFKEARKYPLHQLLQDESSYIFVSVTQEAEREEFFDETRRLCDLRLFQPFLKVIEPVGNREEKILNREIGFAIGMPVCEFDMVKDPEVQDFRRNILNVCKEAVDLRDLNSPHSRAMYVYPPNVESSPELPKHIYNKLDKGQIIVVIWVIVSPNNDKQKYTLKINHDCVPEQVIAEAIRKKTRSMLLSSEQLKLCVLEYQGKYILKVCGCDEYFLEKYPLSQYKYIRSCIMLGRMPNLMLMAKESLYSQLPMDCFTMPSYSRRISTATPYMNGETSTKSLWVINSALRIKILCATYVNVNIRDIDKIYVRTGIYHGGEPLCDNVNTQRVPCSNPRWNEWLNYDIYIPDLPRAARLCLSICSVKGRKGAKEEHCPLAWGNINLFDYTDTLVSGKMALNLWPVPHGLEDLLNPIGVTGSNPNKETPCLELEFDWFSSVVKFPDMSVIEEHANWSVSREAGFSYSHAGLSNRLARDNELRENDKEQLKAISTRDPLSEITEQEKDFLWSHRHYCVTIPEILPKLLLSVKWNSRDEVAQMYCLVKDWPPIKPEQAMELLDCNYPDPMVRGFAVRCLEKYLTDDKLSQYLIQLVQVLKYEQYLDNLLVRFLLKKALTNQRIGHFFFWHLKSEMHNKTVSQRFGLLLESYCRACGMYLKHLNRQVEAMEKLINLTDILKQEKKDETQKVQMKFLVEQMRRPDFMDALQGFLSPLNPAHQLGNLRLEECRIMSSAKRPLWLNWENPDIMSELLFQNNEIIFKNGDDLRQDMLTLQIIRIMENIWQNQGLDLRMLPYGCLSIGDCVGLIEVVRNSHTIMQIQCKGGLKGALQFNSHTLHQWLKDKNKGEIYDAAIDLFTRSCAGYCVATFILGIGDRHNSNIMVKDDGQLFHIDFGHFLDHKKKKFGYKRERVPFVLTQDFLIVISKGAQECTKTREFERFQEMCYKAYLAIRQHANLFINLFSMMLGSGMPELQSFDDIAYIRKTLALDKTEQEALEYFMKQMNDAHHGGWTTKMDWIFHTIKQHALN
The target in a further data set is Cytochrome P450 2C9 (Homo sapiens, UniProt P11712). Briefly: Inhibition of CYP2C9 in human liver microsomes assessed as reduction in diclofenac 4-hydroxylation at 1 to 25 uM by UPLC-MS/MS analysis. Type of data set: ADME.
Data set [19] in a line: Protein binding in mouse plasma at 1uM by LC-MS/MS analysis. Type of data set: ADME, cell-free. As to conditions: read-out: PPB.
Data set [20] can be described thus: Protein binding in human plasma at 1 uM by LC-MS/MS analysis. As to conditions: read-out: PPB. Type of data set: ADME, cell-free. A digest of the protocol:
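Binding measured by equilibrium dialysis at 37 °C, compound at 1 µM in human plasma; percent bound reported as mean.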

The test system of data set [21] is Rattus norvegicus. The data set can be described thus: Anti-inflammatory activity in Brown Norway rat assessed as reduction in OVA-induced eosinophil infilteration to bronchoalveolar lavage administered orally bid 1 hr prior to OVA challenge on day 14 and 6 hrs post OVA challenge on day 21 measured 24 hrs post last OVA challenge by microscopic method. Type of data set: functional.

Data set [22] can be described thus: Stability in human plasma at 5 uM up to 24 hrs by UPLC-MS/MS analysis. Type of data set: ADME, cell-free. The following applies: read-out: Stability. A digest of the protocol:
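Compound incubated at 2 µg/ml in plasma (sodium heparin anticoagulant) at 37 °C for 24 h; percent remaining reported.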

For the next data set, the target named is Cytochrome P450 2D6 (Homo sapiens, UniProt P10635). The data set can be described thus: Inhibition of CYP2D6 in human liver microsomes assessed as reduction in dextromethorphan O-demethylation at 1 to 25 uM by UPLC-MS/MS analysis. Type of data set: ADME.
Cytochrome P450 2D6, sequence (P10635 whole entry): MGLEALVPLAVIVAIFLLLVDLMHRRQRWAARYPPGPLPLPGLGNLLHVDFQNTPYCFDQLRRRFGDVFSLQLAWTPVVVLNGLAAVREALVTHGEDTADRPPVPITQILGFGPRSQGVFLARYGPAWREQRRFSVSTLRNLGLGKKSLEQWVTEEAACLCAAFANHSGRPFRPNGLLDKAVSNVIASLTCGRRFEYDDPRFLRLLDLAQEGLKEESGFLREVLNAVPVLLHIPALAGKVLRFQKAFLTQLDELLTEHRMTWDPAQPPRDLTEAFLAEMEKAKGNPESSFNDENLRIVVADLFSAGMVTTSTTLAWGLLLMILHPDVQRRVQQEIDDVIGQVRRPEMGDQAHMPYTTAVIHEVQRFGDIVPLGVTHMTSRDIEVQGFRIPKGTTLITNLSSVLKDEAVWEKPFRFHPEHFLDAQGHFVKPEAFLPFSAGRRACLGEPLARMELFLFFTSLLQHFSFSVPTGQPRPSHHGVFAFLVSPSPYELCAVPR

Cytochrome P450 2C19, sequence (P33261 whole entry): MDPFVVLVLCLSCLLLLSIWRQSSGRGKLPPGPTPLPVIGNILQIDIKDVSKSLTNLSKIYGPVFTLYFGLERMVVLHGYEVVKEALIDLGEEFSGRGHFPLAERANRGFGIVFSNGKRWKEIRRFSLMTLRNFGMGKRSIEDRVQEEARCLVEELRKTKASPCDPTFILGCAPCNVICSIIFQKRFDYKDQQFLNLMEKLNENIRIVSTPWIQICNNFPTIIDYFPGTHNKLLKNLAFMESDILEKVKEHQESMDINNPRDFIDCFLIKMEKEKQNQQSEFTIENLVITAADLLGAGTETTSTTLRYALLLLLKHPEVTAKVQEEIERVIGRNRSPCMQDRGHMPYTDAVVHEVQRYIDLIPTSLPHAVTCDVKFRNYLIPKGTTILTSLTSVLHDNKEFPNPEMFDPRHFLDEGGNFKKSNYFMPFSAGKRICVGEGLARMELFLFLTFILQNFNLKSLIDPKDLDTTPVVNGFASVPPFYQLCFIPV
PI3K p110 beta/p85 alpha, sequence (P27986 whole entry, canonical isoform): as the sequence (P27986 whole entry) above
PI3K p110 beta/p85 alpha, sequence (P42338 whole entry, canonical isoform): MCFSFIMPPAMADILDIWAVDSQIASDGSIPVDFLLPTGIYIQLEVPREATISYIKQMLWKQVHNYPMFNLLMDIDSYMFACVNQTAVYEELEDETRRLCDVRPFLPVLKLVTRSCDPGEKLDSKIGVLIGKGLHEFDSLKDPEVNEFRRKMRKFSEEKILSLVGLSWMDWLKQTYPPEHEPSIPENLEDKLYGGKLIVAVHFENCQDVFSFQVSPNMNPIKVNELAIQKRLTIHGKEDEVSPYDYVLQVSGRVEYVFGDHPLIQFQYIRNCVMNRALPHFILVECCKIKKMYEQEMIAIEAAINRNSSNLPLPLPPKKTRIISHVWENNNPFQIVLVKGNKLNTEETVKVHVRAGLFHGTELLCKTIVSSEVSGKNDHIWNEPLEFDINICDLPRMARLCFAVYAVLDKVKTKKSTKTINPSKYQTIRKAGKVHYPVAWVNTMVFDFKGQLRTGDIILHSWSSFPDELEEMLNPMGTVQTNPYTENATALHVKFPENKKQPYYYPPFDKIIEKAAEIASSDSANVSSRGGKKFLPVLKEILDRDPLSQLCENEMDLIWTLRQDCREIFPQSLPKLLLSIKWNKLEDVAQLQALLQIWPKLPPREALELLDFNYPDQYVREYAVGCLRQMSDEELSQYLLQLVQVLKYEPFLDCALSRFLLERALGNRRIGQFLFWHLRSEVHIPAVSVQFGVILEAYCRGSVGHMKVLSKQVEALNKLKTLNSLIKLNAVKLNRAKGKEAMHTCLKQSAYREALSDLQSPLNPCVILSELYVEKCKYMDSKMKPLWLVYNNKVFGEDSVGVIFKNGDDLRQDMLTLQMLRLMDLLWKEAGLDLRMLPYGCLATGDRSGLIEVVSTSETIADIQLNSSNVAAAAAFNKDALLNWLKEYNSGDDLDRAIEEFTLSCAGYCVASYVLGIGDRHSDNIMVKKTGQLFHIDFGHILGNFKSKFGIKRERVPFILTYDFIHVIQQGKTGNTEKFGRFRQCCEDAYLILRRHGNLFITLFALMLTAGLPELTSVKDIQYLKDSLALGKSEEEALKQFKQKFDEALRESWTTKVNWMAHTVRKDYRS

Regarding `C[C@H](Nc1ncnc(N)c1C#N)c1nn2ccc(C(F)(F)F)c2c(=O)n1-c1ccccc1`, the metabolised at 0.5 h, 5 µM came out at 37% in data set [1] and 16% in data set [5]. For the same compound, the half-life – broadly, the time needed for the level to fall by half in the phase considered – is 3.3 h in data set [2] and 4.2 h in data set [6]. The Vd in [3] worked out at 1.5 L/kg; in data set [8], 2.4 L/kg. Further, in [4], the bioavailability was 113%. Further, the exposure (AUC) (usually the area under the concentration-time curve, a measure of exposure) amounted to 3940 ng·h/mL in [7] and 2040 ng·h/mL in [10]. In addition, the clearance (commonly a measure of how efficiently the substance is removed, as volume per time) in data set [9] came to 4.2 mL/min/kg; in data set [12] it was 8.6 mL/min/kg. The IC50 – broadly, the concentration at which inhibition is half-maximal – in data set [11] was found to be 0.003 µM.

Regarding `C[C@H](Nc1ncnc(N)c1C#N)c1nn2ccc(C#N)c2c(=O)n1-c1ccccc1`, the metabolised at 0.5 h, 5 µM in data set [1] is 16%; in data set [5] it was 20%. Besides, the figures for the half-life in data set [2] and in [6] were 3.1 h and 10.2 h, respectively. In addition, the Vd in data set [3] is 1.2 L/kg; in [8] it was 2.6 L/kg. Moreover, the IC50 at Cytochrome P450 2C19 was above 25 µM; on Cytochrome P450 1A2, above 25 µM; on Cytochrome P450 3A4, above 25 µM; on PI3K p110 beta/p85 alpha it was 0.094 µM; in data set [18] it was 8.2 µM; on Cytochrome P450 2C9, above 25 µM. In addition, the half-inhibitory concentration (IC50) in data set [11] is 0.0026 µM; on Cytochrome P450 2D6, above 25 µM. The fraction unbound at 1 µM in [13] lay within 0.35 to 0.4; in data set [16], 0.35 to 0.4; in data set [19], 0.35 to 0.4; in [20], 0.046 to 0.05. Besides, the ED50 with Rattus norvegicus [14] stood at 0.13 mg/kg; with Rattus norvegicus [21] (po, read-out: ID50 (the source's name)) it was 0.16 mg/kg. Also, the bioavailability in [4] stood at 101%; in data set [17] it was 98%. Also, in data set [15], the Papp (in general, the rate of passage across a membrane or cell layer, normalised by area and donor concentration) at 5 h, 20 µM worked out at 2.8 ×10⁻⁶ cm/s. Moreover, the area under the curve (AUC) in data set [7] stood at 9440 ng·h/mL; in [10] it was 1730 ng·h/mL. Also, the Activity result in the data set on Rattus norvegicus [21] is “Dose-dependent effect”. Besides, in [22], the remaining at 24 h, 5 µM was 100%. The clearance in [9] was 1.4 mL/min/kg; in data set [12] it was 9.6 mL/min/kg.
